Source: ChEMBL document CHEMBL4028872, “Structure-Activity Relationship, Pharmacological Characterization, and Molecular Modeling of Noncompetitive Inhibitors of the Betaine/γ-Aminobutyric Acid Transporter 1 (BGT1)” (J Med Chem, 2017)
Active and inactive are the calls of the source. The rule behind the calls is not given here.

Experiments:
[1] = biological target: Sodium- and chloride-dependent GABA transporter 1 (Homo sapiens, UniProt P30531); type: cell-based
[2] = biological target: T1, GABA transporter 3 (Mus musculus, UniProt P31649); assay: Inhibition of mouse GAT2 expressed in HEK293 cells assessed as reduction in [3H]GABA uptake after 3 mins by scintillation counting method; type: cell-based
T1 sequence (P31649 whole entry): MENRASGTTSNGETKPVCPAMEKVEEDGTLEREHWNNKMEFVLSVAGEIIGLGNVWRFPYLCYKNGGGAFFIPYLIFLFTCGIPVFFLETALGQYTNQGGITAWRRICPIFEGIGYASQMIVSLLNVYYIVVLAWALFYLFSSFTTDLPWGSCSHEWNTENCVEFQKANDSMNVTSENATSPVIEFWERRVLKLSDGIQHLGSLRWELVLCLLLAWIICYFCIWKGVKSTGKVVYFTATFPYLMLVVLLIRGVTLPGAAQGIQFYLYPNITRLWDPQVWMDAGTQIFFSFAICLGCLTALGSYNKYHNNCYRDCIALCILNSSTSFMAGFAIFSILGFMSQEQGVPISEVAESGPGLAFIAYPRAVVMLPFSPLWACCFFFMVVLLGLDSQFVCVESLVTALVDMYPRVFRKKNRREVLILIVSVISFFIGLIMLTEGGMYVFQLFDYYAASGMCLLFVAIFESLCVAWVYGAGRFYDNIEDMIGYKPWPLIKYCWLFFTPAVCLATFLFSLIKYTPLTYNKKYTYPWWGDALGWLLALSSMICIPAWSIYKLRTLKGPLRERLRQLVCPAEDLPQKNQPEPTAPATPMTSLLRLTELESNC
Procedure, shortened: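 HEK293 cells stably expressing mouse GAT2 were kept under blasticidin-S (5 µg/mL) selection. Ice-cold washes preceded scintillation counting. IC50 came from a variable-slope sigmoidal fit.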

[3] = biological target: Sodium- and chloride-dependent betaine transporter (Homo sapiens, UniProt P48065); assay: Inhibition of human BGT1/human GAT3 chimera B expresses in tsA201 cells assessed as reduction in [3H]GABA uptake after 3 mins by scintillation counting method; type: cell-based
Procedure, shortened: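 BGT1/GAT3 chimeric constructs transiently expressed in tsA201 cells. After about 24 h, cells were washed in HEPES-buffered HBSS (1 mM CaCl2, 1 mM MgCl2, pH 7.4). IC50 came from variable-slope sigmoidal regression. Triplicates, at least two independent experiments.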

[4] = biological target: Sodium- and chloride-dependent GABA transporter 3 (Homo sapiens, UniProt P48066, L314Q); assay: Inhibition of human GAT3 L314Q mutant expresses in tsA201 cells assessed as reduction in [3H]GABA uptake after 3 mins by scintillation counting method; type: cell-based
Sequence of Sodium- and chloride-dependent GABA transporter 3 (Homo sapiens, UniProt P48066, L314Q) (P48066 whole entry L314Q): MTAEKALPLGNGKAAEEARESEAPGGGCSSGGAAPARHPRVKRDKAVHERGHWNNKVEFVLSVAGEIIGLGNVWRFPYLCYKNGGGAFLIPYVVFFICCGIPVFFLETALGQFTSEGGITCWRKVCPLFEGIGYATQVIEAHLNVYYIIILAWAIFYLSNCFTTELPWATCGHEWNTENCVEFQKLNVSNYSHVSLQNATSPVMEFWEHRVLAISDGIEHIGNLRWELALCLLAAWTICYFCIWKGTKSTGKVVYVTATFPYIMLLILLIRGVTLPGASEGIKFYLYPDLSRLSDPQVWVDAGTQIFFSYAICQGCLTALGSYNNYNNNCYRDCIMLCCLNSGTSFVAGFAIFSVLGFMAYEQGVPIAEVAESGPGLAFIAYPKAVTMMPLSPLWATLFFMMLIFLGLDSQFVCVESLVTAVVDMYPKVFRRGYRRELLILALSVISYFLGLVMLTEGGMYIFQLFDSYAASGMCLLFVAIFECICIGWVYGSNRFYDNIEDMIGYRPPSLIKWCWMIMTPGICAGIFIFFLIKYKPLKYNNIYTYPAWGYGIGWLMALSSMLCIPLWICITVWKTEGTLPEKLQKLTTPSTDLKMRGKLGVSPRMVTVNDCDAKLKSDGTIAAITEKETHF
Procedure, shortened: (§1)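 Site-directed mutant transporters transiently transfected (PolyFect) into tsA201 cells, plated and used about 24 h later. Cells were washed with HBSS containing 20 mM HEPES, 1 mM CaCl2 and 1 mM MgCl2, pH 7.4. Uptake of 30 nM [3H]GABA was run with varied inhibitor concentrations for 3 min at 37 °C, then three ice-cold washes and scintillation counting. IC50 was taken from variable-slope sigmoidal fits. Triplicates, at least three independent experiments.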

[5] = biological target: Sodium- and chloride-dependent betaine transporter (Homo sapiens, UniProt P48065, Y453S/Y454A); assay: Inhibition of human BGT1 Y453S/Y454A double mutant expressed in tsA201 cells assessed as reduction in [3H]GABA uptake after 3 mins by scintillation counting method; type: cell-based
Sequence of Sodium- and chloride-dependent betaine transporter (Homo sapiens, UniProt P48065, Y453S/Y454A) (P48065 whole entry Y453S/Y454A): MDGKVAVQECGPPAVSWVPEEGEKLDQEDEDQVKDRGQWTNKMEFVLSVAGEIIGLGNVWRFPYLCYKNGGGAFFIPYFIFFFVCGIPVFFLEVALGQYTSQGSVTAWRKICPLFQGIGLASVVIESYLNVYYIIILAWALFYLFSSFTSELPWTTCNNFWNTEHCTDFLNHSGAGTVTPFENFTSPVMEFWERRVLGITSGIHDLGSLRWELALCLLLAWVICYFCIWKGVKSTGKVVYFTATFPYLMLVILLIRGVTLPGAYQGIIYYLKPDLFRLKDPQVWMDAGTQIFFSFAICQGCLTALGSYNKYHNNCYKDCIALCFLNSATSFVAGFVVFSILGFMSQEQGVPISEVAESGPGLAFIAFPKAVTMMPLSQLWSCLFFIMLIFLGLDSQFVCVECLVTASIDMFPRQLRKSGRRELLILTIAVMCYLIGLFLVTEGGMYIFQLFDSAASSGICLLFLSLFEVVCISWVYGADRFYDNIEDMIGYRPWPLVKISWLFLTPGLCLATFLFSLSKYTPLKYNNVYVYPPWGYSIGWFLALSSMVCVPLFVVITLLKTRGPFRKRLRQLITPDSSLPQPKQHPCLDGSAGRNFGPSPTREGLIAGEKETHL
Procedure, shortened: (§2)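 tsA201 cells transiently transfected with wild-type or mutant human BGT1 (PolyFect) were plated about 24 h before assay. Three ice-cold washes followed, then scintillation counting.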

[6] = biological target: T2, Sodium- and chloride-dependent betaine transporter (Homo sapiens, UniProt P48065); assay: Inhibition of human BGT1 expresses in tsA201 cells assessed as reduction in [3H]GABA uptake after 3 mins by scintillation counting method; type: cell-based
T2 sequence (P48065 whole entry): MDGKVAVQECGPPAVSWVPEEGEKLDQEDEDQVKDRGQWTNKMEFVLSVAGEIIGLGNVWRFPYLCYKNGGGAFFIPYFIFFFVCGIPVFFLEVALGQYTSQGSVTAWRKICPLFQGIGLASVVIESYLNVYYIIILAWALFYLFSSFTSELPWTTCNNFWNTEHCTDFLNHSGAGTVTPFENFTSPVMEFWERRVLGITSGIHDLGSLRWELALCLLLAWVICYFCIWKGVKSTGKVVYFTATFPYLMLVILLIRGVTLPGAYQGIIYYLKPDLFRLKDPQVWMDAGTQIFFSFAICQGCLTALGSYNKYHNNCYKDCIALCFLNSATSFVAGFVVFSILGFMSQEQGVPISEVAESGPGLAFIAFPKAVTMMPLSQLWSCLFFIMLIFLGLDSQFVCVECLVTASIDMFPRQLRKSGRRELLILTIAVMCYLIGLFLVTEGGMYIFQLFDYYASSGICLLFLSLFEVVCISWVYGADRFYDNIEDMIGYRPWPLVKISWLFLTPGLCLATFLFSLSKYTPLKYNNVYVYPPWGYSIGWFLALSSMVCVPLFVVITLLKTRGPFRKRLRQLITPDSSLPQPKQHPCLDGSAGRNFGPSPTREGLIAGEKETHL
Procedure, shortened: as §2

[7] = biological target: D(4) dopamine receptor (Homo sapiens) (UniProt P21917); assay: Displacement of [3H]N-methylspiperone from human Dopamine receptor D4 receptor at 10 uM after 90 mins by scintillation counting method
Sequence of D(4) dopamine receptor (Homo sapiens) (P21917 whole entry): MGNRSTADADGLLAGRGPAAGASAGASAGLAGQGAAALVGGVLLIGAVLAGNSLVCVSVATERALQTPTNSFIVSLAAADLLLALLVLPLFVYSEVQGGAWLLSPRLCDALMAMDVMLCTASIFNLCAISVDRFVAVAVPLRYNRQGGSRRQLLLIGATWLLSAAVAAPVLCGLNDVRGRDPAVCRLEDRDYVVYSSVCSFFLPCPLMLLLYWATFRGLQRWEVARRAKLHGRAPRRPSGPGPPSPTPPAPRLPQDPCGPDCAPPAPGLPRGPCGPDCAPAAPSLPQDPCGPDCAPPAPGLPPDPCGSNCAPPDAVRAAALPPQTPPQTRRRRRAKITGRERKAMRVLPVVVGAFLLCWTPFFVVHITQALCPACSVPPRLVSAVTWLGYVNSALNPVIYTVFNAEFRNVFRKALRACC

[8] = biological target: Sodium- and chloride-dependent GABA transporter 1 (Mus musculus, UniProt P31648); assay: Inhibition of mouse GAT1 expressed in HEK293 cells assessed as reduction in [3H]GABA uptake after 3 mins by scintillation counting method; type: cell-based
Procedure, shortened: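 HEK293 lines stably expressing a single mouse GAT subtype, kept under blasticidin-S (5 µg/mL) selection. Cells were assayed about 24 h after plating with 30 nM [3H]GABA plus varying compound concentrations for 3 min at 37 °C in HBSS buffered with 20 mM HEPES (1 mM CaCl2, 1 mM MgCl2, pH 7.4). Cells were washed ice-cold and radioactivity counted. IC50 came from sigmoidal variable-slope fits.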

[9] = biological target: Sodium- and chloride-dependent GABA transporter 3 (Homo sapiens, UniProt P48066, S468Y); assay: Inhibition of human GAT3 S468Y mutant expresses in tsA201 cells assessed as reduction in [3H]GABA uptake after 3 mins by scintillation counting method; type: cell-based
Sequence of Sodium- and chloride-dependent GABA transporter 3 (Homo sapiens, UniProt P48066, S468Y) (P48066 whole entry S468Y): as the sequence (P48066 whole entry L314Q) above, with Q314L, S468Y counted along it
Procedure, shortened: as §1

[10] = biological target: Sodium- and chloride-dependent betaine transporter (Homo sapiens, UniProt P48065, Q299L); assay: Inhibition of human BGT1 Q299L mutant expressed in tsA201 cells assessed as reduction in [3H]GABA uptake after 3 mins by scintillation counting method; type: cell-based
Sequence of Sodium- and chloride-dependent betaine transporter (Homo sapiens, UniProt P48065, Q299L) (P48065 whole entry Q299L): as the sequence (P48065 whole entry Y453S/Y454A) above, with Q299L, S453Y, A454Y counted along it
Procedure, shortened: as §1, with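 “7.4.” for “7.4. Uptake of 30 nM [3H]GABA was run with varied inhibitor concentrations for 3 min at 37 °C, then three ice-cold washes and scintillation counting.”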

[11] = biological target: D(2) dopamine receptor (Homo sapiens) (UniProt P14416); assay: Displacement of [3H]N-methylspiperone from human Dopamine receptor D2 receptor expressed in fibroblast cell membranes at 10 uM after 90 mins by scintillation counting method
Sequence of D(2) dopamine receptor (Homo sapiens) (P14416 whole entry): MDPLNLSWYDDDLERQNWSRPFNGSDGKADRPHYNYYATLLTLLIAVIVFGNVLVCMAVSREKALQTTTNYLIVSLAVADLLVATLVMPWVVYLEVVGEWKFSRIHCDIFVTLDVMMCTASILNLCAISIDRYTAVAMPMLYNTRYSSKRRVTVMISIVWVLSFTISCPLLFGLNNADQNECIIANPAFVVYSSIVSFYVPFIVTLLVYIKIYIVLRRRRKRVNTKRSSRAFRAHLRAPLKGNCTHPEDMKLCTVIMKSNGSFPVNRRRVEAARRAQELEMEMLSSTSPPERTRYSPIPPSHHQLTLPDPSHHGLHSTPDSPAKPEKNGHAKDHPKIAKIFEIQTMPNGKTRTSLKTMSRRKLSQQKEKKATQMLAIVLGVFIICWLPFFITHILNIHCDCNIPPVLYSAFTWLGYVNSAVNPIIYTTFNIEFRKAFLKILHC

Sequence of Sodium- and chloride-dependent GABA transporter 1 (Homo sapiens, UniProt P30531) (P30531 whole entry): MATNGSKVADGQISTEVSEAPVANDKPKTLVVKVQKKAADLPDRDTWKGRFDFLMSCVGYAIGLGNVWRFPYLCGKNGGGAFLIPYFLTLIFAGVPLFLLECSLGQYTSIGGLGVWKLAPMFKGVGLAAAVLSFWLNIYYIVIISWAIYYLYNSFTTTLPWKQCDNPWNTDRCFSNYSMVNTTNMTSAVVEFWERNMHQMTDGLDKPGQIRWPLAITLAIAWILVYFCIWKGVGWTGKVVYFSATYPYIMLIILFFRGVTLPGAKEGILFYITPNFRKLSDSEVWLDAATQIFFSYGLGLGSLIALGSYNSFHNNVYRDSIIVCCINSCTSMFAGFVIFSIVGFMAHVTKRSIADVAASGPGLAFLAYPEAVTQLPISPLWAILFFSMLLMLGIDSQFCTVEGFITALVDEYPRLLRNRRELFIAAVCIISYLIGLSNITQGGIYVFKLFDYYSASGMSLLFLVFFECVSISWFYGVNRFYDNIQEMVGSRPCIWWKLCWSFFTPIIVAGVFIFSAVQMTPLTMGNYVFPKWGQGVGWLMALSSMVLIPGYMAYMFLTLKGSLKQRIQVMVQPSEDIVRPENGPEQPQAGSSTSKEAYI

## O=C(NC1CCN(Cc2ccccc2)CC1)c1ccc(Cl)nc1Cl
[1]; read-out: IC50
  IC50: > 1000 µM
[2]
  IC50: > 400 µM
[3]
  IC50: > 1000 µM
[4]
  IC50: 405 µM
[5]; read-out: IC50
  IC50: 15 µM
[5]; read-out: pIC50 (converted)
  IC50: 12.9 µM
[6]; read-out: IC50
  IC50: 44 µM
[6]; read-out: pIC50 (converted)
  IC50: 40.7 µM
[7]
  inhibition: inactive
[8]
  IC50: > 400 µM
[9]
  IC50: > 1000 µM
[10]
  IC50: 8 µM
[11]
  inhibition: inactive

## O=C(NC1CCN(Cc2ccccc2)CC1)c1ccc(Cl)cc1Cl
[1]
  IC50: > 100 µM
[2]
  IC50: > 200 µM
[3]
  IC50: > 1000 µM
[4]
  IC50: 460 µM
[5]; read-out: IC50
  IC50: 6 µM
[6]; read-out: IC50
  IC50: 18 µM
[7]
  inhibition: Active
[8]
  IC50: > 200 µM
[9]
  IC50: > 300 µM
[10]
  IC50: 3 µM
[11]
  inhibition: Active
